A word on the IC50: it is the point on the concentration scale where inhibition reaches its midpoint. Read a high IC50 as a need for much substance. What is called inhibition is the relative decrease from the control value, in per cent.

Assay [1] addresses T1, Sterol O-acyltransferase 1 (Rattus norvegicus, UniProt O70536).
T1 sequence (O70536 whole entry): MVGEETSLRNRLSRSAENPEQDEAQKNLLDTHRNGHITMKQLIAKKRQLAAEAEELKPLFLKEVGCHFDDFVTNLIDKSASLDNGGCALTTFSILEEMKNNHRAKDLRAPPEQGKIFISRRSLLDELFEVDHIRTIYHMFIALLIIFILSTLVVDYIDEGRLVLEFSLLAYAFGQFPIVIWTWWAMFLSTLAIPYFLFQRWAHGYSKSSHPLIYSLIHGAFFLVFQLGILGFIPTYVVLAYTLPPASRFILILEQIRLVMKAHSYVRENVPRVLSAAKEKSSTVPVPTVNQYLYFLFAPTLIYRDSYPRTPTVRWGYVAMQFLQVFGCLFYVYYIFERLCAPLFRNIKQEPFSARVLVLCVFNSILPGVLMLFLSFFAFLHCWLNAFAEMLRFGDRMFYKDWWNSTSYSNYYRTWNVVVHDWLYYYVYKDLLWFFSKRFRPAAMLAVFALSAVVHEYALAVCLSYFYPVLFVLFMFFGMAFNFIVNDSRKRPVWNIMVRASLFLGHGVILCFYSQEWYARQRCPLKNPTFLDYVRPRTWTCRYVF
Kind of assay: In vitro potency was determined using Acyl coenzyme A:cholesterol acyltransferase in liver microsomes from rats. On the set-up: species or system Microsome. The procedure, abridged: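 Enzyme source was liver microsomes prepared from chow-fed Sprague-Dawley rats, assayed for ACAT activity by the Billheimer method. IC50 was determined.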
(Liver microsomes are a subcellular fraction often used to study metabolism.)

Assay [2] concerns the target T2, 3-hydroxy-3-methylglutaryl-coenzyme A reductase (Rattus norvegicus) (UniProt P51639).
T2 sequence (whole entry): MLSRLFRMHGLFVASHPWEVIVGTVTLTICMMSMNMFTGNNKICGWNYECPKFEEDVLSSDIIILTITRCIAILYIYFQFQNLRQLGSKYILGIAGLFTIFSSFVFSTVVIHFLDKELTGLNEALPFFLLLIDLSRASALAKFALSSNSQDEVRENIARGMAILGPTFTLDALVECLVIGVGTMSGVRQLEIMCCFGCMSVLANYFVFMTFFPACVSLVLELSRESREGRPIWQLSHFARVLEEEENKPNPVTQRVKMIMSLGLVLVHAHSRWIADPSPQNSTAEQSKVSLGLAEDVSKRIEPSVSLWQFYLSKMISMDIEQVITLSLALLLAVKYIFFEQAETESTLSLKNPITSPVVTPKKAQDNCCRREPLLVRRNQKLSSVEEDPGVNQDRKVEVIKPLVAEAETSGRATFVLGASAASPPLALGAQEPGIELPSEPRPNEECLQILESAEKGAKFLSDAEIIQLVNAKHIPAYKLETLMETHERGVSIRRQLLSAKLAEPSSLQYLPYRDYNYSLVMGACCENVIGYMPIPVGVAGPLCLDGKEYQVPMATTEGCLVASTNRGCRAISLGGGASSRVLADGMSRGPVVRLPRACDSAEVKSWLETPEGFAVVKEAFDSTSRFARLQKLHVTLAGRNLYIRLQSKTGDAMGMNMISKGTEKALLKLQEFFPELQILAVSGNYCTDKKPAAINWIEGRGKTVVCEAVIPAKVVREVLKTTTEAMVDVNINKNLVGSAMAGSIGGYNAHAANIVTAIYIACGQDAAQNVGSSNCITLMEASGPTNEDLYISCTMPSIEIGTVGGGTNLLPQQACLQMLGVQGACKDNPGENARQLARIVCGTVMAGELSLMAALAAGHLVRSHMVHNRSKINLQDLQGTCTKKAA
Kind of assay: Dose required for 50 percent inhibition of 3-Hydroxy-3-methylglutaryl coenzyme A reductase in vitro in rats at 100 uM; No effect.

For assay [3], the target named is T3, Sterol O-acyltransferase 1 (Rattus norvegicus) (UniProt O70536).
T3 sequence (whole entry): T1 sequence (O70536 whole entry)
The conditions noted are these: 0.135 uM.

For another assay, the system named is Cricetinae gen. sp. Description: Effects on cholesterol absorption in hamsters. In kind it is functional, organism-based. The following applies: Cricetulus griseus. The procedure, abridged: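 Cholesterol-fed hamsters received radiolabeled cholesterol in a liquid diet together with the drug, and untreated controls were included. Animals were sacrificed 24 h later. Absorption inhibition was estimated from plasma and liver radioactivity relative to controls. Dose-response studies gave ED50, and chow-fed hamsters were also tested.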

The test system of another assay is Oryctolagus cuniculus. Kind of assay: Evaluation for the plasma cholesterol lowering in rabbits at the dose 5 mg/kg. On the set-up: dose 5 mg/kg. In kind it is functional, organism-based. Put shortly: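 Cholesterol-fed New Zealand White rabbits: diet with 0.4% cholesterol and 5% peanut oil for 4 weeks, drug given over the final 3 weeks at a single dose of 5 mg/kg. Read-out is total plasma cholesterol (mg/dL) against untreated controls, mean ± standard deviation, n = 5 per group.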

Assay [4] in a line: Dose required for 50 percent inhibition of lecithin cholesterol acyl transferase in vitro in rats at 30 uM; No effect.
The nature of assay [5]: Dose required for 50 percent inhibition of lecithin cholesterol acyl transferase in vitro in rats at 300 uM; No effect.
Assay [6] concerns the target T4, Bile salt-activated lipase (Bos taurus) (UniProt P30122).
T4 sequence (whole entry): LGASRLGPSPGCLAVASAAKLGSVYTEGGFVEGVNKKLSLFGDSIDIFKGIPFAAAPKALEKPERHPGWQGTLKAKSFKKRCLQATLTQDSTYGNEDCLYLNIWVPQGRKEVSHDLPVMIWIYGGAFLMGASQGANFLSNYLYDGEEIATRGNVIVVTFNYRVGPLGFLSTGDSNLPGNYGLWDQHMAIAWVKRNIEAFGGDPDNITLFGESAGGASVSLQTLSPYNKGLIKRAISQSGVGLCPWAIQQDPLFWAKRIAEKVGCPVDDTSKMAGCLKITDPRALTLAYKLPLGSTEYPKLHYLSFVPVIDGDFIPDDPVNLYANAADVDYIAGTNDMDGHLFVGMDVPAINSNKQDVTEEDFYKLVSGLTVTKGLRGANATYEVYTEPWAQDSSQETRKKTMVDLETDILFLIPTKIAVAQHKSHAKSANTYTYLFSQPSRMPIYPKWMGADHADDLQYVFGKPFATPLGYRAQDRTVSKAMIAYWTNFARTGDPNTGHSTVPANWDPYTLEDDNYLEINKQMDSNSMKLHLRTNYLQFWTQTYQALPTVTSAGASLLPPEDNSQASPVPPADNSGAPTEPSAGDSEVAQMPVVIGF
Kind of assay: Dose required for 50 percent inhibition of Pancreatic cholesterol esterase in vitro in rats at 300 uM; No effect.

A short description of assay [7]: Dose required for 50 percent inhibition of rat Pancreatic cholesterol esterase in vitro No effect at 300 uM.

Active and inactive are the calls of the source. The rule behind the calls is not given here.

`CCCCCCCCC(SCCCCCC)C(=O)Nc1c(SC)cc(C)nc1SC` (single isomer, unassigned) showed an IC50 in assay [1] of 160 nM.
Consider `CCCCCCCC[C@H](SCCCCCC)C(=O)Nc1c(SC)ccc2ncccc12`, for which the inhibition entry in assay [2] and in [4] was “inactive” in each case. Also, the inhibition in assay [3] is 50%. This compound gave an IC50 in assay [1] of 135 nM. In the assay on Cricetinae gen. sp., this compound displayed an Absorption of 0.24 mg/kg. Also, in the assay with Oryctolagus cuniculus, the Level amounted to 123 mg/dL.
Compound `CCCCCCCC[C@@H](SCCCCCC)C(=O)Nc1c(SC)ccc2ncccc12` registered a half-inhibitory concentration (IC50) in assay [1] of 750 nM.
Take `CCCCCCCC[C@H](SCCCCCC)C(=O)Nc1c(SC)cc(C)nc1SC`: the inhibition result in [5], in assay [6] and in [7] was “inactive” throughout. The compound also gave an IC50 in assay [1] of 22 nM. Besides, in the assay with Cricetinae gen. sp., the Absorption was determined as 0.009 mg/kg. The compound also came in with a Level with Oryctolagus cuniculus of 98 mg/dL.

(Values after ChEMBL document CHEMBL1127642, “Potent, selective, and systemically-available inhibitors of acyl-coenzyme A:cholesterol acyl transferase (ACAT)” (J Med Chem, 1994).)
